# Results taken from ChEMBL document CHEMBL1777764, “Synthesis and evaluation of 1-(1H-indol-3-yl)ethanamine derivatives as new antibacterial agents” (Bioorg Med Chem, 2011).
# Experiments:
# KB [1] = assay: Cytotoxicity against human KB cells at 10 uM; type: cell-based
# Streptococcus agalactiae = assay: Antibacterial activity against Streptococcus agalactiae ATCC 12400 after 18 hrs by broth microdilution method; type: functional; conditions: ATCC 12400, 18 h
# Summary of the method: (§1)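 Broth microdilution following ISO 20776-1:2006 and CLSI M07-A8, in Mueller-Hinton broth. Inoculum was 10^6 cfu/ml, with compound serial dilutions spanning 2 to 128 ug/ml and a compound-free growth control well. Plates were incubated 18 h at 37 °C. MIC was the lowest concentration giving complete inhibition of visible growth. Each compound was tested at least twice.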
# Staphylococcus aureus [2] = assay: Antibacterial activity against Staphylococcus aureus CIP 103428 after 18 hrs by broth microdilution method; type: functional; conditions: CIP 103428, 18 h
# Summary of the method: (§2)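 MIC by broth microdilution per ISO 20776-1:2006 and CLSI M07-A8. Inoculum 10^6 cfu/ml in Mueller-Hinton broth with compound serially diluted, final concentrations 2 to 128 ug/ml, duplicate rows, no-drug growth control. Incubation 18 h at 37 °C. MIC taken as lowest concentration giving complete inhibition of visible growth. Each compound tested at least twice.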
# Staphylococcus aureus [3] = assay: Antibacterial activity against methicillin-resistant Staphylococcus aureus ATCC 33592 after 18 hrs by broth microdilution method; type: functional; conditions: ATCC 33592, 18 h; summary of the method: as §1
# HCT-116 [4] = assay: Cytotoxicity against human HCT116 cells at 1 uM; type: cell-based; conditions: hct-116, 1 µM
# Staphylococcus aureus [5] = assay: Antibacterial activity against methicillin-resistant Staphylococcus aureus CIP 65.25 after 18 hrs by broth microdilution method; type: functional; conditions: CIP 65.25, 18 h; summary of the method: as §1
# Staphylococcus aureus [6] = assay: Antibacterial activity against Staphylococcus aureus ATCC 29213 after 18 hrs by broth microdilution method; type: functional; conditions: ATCC 29213, 18 h; summary of the method: as §2
# Streptococcus mitis = assay: Antibacterial activity against Streptococcus mitis CIP 103335 after 18 hrs by broth microdilution method; type: functional; conditions: CIP 103335, 18 h
# Summary of the method: as §1, with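 “broth […].” for “broth.”, “read after” for “incubated”, “with no” for “giving complete inhibition of”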
# Enterococcus faecalis = assay: Antibacterial activity against Enterococcus faecalis ATCC 29212 after 18 hrs by broth microdilution method; type: functional; conditions: ATCC 29212, 18 h; summary of the method: as §1
# Staphylococcus aureus [7] = assay: Antibacterial activity against Staphylococcus aureus ATCC 25923 after 18 hrs by broth microdilution method; type: functional; conditions: ATCC 25923, 18 h; summary of the method: as §2
# Serratia marcescens = assay: microbe, parasite or virus in culture; conditions: CIP 103551, 18 h
# [8] = tested on: Staphylococcus epidermidis; assay: Antibacterial activity against Staphylococcus epidermidis ATCC 12228 after 18 hrs by broth microdilution method; type: functional; conditions: ATCC 12228, 18 h; summary of the method: as §2
# Streptococcus pneumoniae [9] = assay: Antibacterial activity against Streptococcus pneumoniae ATCC 49619 after 18 hrs by broth microdilution method; type: functional; conditions: ATCC 49619, 18 h
# Summary of the method: (§3)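 MIC by broth microdilution per ISO 20776-1:2006 and CLSI M07-A8. Inoculum 10^6 cfu/ml in Mueller-Hinton broth […]. Compound serially diluted, final 2 to 128 ug/ml, duplicate rows, no-drug growth control. Read after 18 h at 37 °C as lowest concentration fully inhibiting visible growth. At least two experiments.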
# Staphylococcus aureus [10] = assay: Antibacterial activity against vancomycin intermediate Staphylococcus aureus […] after 18 hrs by broth microdilution method; type: functional; summary of the method: as §1
# HCT-116 [11] = assay: Cytotoxicity against human HCT116 cells at 10 uM; type: cell-based; conditions: hct-116, 10 µM
# Streptococcus pyogenes = assay: Antibacterial activity against Streptococcus pyogenes CIP 104226 after 18 hrs by broth microdilution method; type: functional; conditions: CIP 104226, 18 h; summary of the method: as §1
# Escherichia coli = assay: Antibacterial activity against Escherichia coli ATCC 25922 after 18 hrs by broth microdilution method; type: functional; conditions: ATCC 25922, 18 h; summary of the method: as §1
# Enterococcus faecium = assay: Antibacterial activity against Enterococcus faecium CIP 54.32 after 18 hrs by broth microdilution method; type: functional; conditions: CIP 54.32, 18 h; summary of the method: as §1
# MRC5 [12] = assay: Cytotoxicity against human MRC5 cells at 1 uM; type: cell-based; conditions: mrc5, 1 µM
# Staphylococcus aureus [13] = assay: Antibacterial activity against Staphylococcus aureus ATCC 6538 after 18 hrs by broth microdilution method; type: functional; conditions: ATCC 6538, 18 h; summary of the method: as §2
# MRC5 [14] = assay: Cytotoxicity against human MRC5 cells at 10 uM; type: cell-based; conditions: mrc5, 10 µM
# Klebsiella pneumoniae = assay: microbe, parasite or virus in culture; conditions: ATCC 35657, 18 h
# Acinetobacter baumannii = assay: microbe, parasite or virus in culture; conditions: ATCC 19606 = CIP 70.34 = JCM 6841, 18 h
# [15] = tested on: Staphylococcus epidermidis; assay: Antibacterial activity against Staphylococcus epidermidis CIP 103627 after 18 hrs by broth microdilution method; type: functional; conditions: CIP 103627, 18 h; summary of the method: as §2
# Staphylococcus aureus [16] = assay: Antibacterial activity against Staphylococcus aureus ATCC 9144 after 18 hrs by broth microdilution method; type: functional; conditions: ATCC 9144, 18 h; summary of the method: as §2
# Pseudomonas aeruginosa = assay: microbe, parasite or virus in culture; conditions: CIP 5933, 18 h
# Staphylococcus aureus [17] = assay: Antibacterial activity against Staphylococcus aureus CIP 65.6 after 18 hrs by broth microdilution method; type: functional; conditions: CIP 65.6, 18 h; summary of the method: as §2
# [18] = tested on: Staphylococcus epidermidis; assay: Antibacterial activity against Staphylococcus epidermidis CIP 81.55 after 18 hrs by broth microdilution method; type: functional; conditions: CIP 81.55, 18 h; summary of the method: as §2
# Streptococcus pneumoniae [19] = assay: Antibacterial activity against Streptococcus pneumoniae ATCC 6303 after 18 hrs by broth microdilution method; type: functional; conditions: ATCC 6303, 18 h; summary of the method: as §3
# KB [20] = assay: Cytotoxicity against human KB cells at 1 uM; type: cell-based
# Enterobacter cloacae = assay: microbe, parasite or virus in culture; conditions: ATCC 13047, 18 h
# Haemophilus influenzae = assay: Antibacterial activity against Haemophilus influenzae ATCC 49766 after 18 hrs by broth microdilution method; type: functional; conditions: ATCC 49766, 18 h
# Summary of the method: as §1, with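 “broth […].” for “broth.”, “read after” for “incubated”, “with no” for “giving complete inhibition of”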
Structure (SMILES),Activity (KB [1]),MIC (Streptococcus agalactiae) [µg/mL],MIC (Staphylococcus aureus [2]) [µg/mL],MIC (Staphylococcus aureus [3]) [µg/mL],Activity (HCT-116 [4]),MIC (Staphylococcus aureus [5]) [µg/mL],MIC (Staphylococcus aureus [6]) [µg/mL],MIC (Streptococcus mitis) [µg/mL],MIC (Enterococcus faecalis) [µg/mL],MIC (Staphylococcus aureus [7]) [µg/mL],MIC [8] [µg/mL],MIC (Staphylococcus aureus [10]) [µg/mL],MIC (Streptococcus pyogenes) [µg/mL],MIC (Escherichia coli) [µg/mL],MIC (Enterococcus faecium) [µg/mL],MIC (Staphylococcus aureus [13]) [µg/mL],MIC [15] [µg/mL],MIC (Staphylococcus aureus [16]) [µg/mL],MIC (Staphylococcus aureus [17]) [µg/mL],MIC [18] [µg/mL],also measured
Cl.Cl.NCC(NO)c1c[nH]c2cccc(Br)c12 (stereo not given),Non-toxic,128,32,32,Non-toxic,32,32,128,> 128,32,32,32,128,128,> 128,32,32,32,32,32,MIC (Serratia marcescens): > 128 µg/mL; MIC (Streptococcus pneumoniae [9]): 128 µg/mL; Activity (HCT-116 [11]): Non-toxic; Activity (MRC5 [12]): Non-toxic; Activity (MRC5 [14]): Non-toxic; MIC (Klebsiella pneumoniae): > 128 µg/mL; MIC (Acinetobacter baumannii): > 128 µg/mL; MIC (Pseudomonas aeruginosa): > 128 µg/mL; MIC (Streptococcus pneumoniae [19]): 128 µg/mL; Activity (KB [20]): Non-toxic; MIC (Enterobacter cloacae): > 128 µg/mL
Cl.Cl.NCC(NO)c1c[nH]c2cc(Br)ccc12 (stereo not given),Non-toxic,128,16,16,Non-toxic,16,16,128,> 128,16,16,16,128,32,> 128,16,16,16,16,16,MIC (Serratia marcescens): 64 µg/mL; MIC (Streptococcus pneumoniae [9]): 64 µg/mL; Activity (HCT-116 [11]): Non-toxic; Activity (MRC5 [12]): Non-toxic; Activity (MRC5 [14]): Non-toxic; MIC (Klebsiella pneumoniae): 64 µg/mL; MIC (Acinetobacter baumannii): 64 µg/mL; MIC (Pseudomonas aeruginosa): 64 µg/mL; MIC (Streptococcus pneumoniae [19]): 64 µg/mL; Activity (KB [20]): Non-toxic; MIC (Enterobacter cloacae): 64 µg/mL
O=C(O)c1cn(C2CC2)c2cc(N3CCNCC3)c(F)cc2c1=O [CIPROFLOXACIN],–,0.25,0.5,–,–,–,0.5,0.25,1,0.5,0.25,32,0.25,0.064,1,0.5,0.25,0.5,0.5,0.25,MIC (Haemophilus influenzae): 0.5 µg/mL
Cl.Cl.NCC(NO)c1c[nH]c2ccc(Br)cc12 (stereo not given),Non-toxic,64,16,16,Non-toxic,16,16,64,128,16,8,16,64,16,128,16,8,16,16,8,MIC (Serratia marcescens): 64 µg/mL; MIC (Streptococcus pneumoniae [9]): 64 µg/mL; Activity (HCT-116 [11]): Non-toxic; Activity (MRC5 [12]): Non-toxic; Activity (MRC5 [14]): Non-toxic; MIC (Klebsiella pneumoniae): 64 µg/mL; MIC (Acinetobacter baumannii): 64 µg/mL; MIC (Pseudomonas aeruginosa): 64 µg/mL; MIC (Streptococcus pneumoniae [19]): 64 µg/mL; Activity (KB [20]): Non-toxic; MIC (Enterobacter cloacae): 64 µg/mL
